{"data": "Results collected from several papers", "cell line": "MCF-10A", "observed": "cell growth or viability"}
{"SMILES": "CC(C)C(=O)Nc1ccc([N+](=O)[O-])c(C(F)(F)F)c1", "test": "CCK-8", "conditions": "48 h", "IC50": "21.4 µM"}
{"SMILES": "CCCc1ccc(-c2cnc3c(n2)CCCC3)cc1", "conditions": "48 h", "IC50": "> 50 µM"}
{"SMILES": "CCN(CC)CCNC(=O)c1c(C)[nH]c(/C=C2\\C(=O)Nc3ccc(F)cc32)c1C", "conditions": "72 h", "IC50": "4.07 µM"}
{"SMILES": "Cc1cc2ncc(-c3ccccc3)nc2cc1C", "conditions": "48 h", "IC50": "> 50 µM"}
{"SMILES": "COc1cccc2c1C(=O)c1c(O)c3c(c(O)c1C2=O)C[C@@](O)(C(=O)CO)C[C@@H]3O[C@H]1C[C@H](N)[C@H](O)[C@H](C)O1", "test": "resazurin", "conditions": "72 h", "IC50": "0.037 µM"}
{"SMILES": "C[C@](C#N)(COc1cc(C#N)ccc1C(F)(F)F)NC(=O)c1ccc(SC(F)(F)F)cc1", "conditions": "48 h", "IC50": "~32.8 µM"}
{"SMILES": "CCCOc1cccc(-c2cnc3c(n2)CCCC3)c1", "conditions": "48 h", "IC50": "> 50 µM"}
{"SMILES": "O=C(NC(=S)NCCNC(=S)NC(=O)c1ccc2ccccc2c1)c1ccc2ccccc2c1", "conditions": "48 h", "IC50": "86.1 µM"}
{"SMILES": "CC(C)[C@H](NC(=O)c1cc(Cl)ccc1OCCNC(=O)OC(C)(C)C)C(=O)Nc1ccc([N+](=O)[O-])cc1Cl", "test": "MTT", "conditions": "72 h", "IC50": "> 60 µM"}
{"SMILES": "C[C@H]1O[C@@H](n2cc(F)c(=O)[nH]c2=O)[C@H](O)[C@@H]1O", "test": "CCK-8", "conditions": "48 h", "IC50": "8.51 µM"}
{"SMILES": "COc1ccc(-c2cnc3c(n2)CCCC3)cc1C#N", "conditions": "48 h", "IC50": "> 50 µM"}
{"SMILES": "O=C(/C=C/c1ccccc1)c1ccccc1", "test": "resazurin", "conditions": "72 h", "IC50": "3.15 µM"}
{"SMILES": "c1ccc2cc(-c3nnc(NC4CCCCC4)[nH]3)ccc2c1", "conditions": "48 h", "IC50": "86.6 µM"}
{"SMILES": "COc1cccc2c1C(=O)c1c(O)c3c(c(O)c1C2=O)C[C@@](O)(C(=O)CO)C[C@@H]3O[C@H]1C[C@H](N)[C@H](O)[C@H](C)O1", "conditions": "48 h", "IC50": "2.17 µM"}
